# Measurements of several laboratories.
Compound,system,conditions,Tmax
COc1cc(N2CCC(N3CCN(C)CC3)CC2)ccc1Nc1ncnc(Nc2ccccc2S(=O)(=O)C(C)C)n1,"human, plasma","oral, 75 mg, multiple doses, patients",3.32 h
O=C(O)C[C@H](O)C[C@H](O)/C=C/c1c(C2CC2)nc2ccccc2c1-c1ccc(F)cc1,"human, plasma","oral, 2 mg, single dose, fed, healthy volunteers, tablet",1.13 h
C[C@@H](Nc1cc(F)cc(F)c1)c1cc(C(=O)N(C)C)cc2c(=O)cc(N3CCOCC3)oc12,"human, plasma","oral, 120 mg, single dose, patients",2 h
CO[C@H]1/C=C\C=C(/C)C(=O)NC2=CC(=O)C(NCCN(C)C)=C(C[C@@H](C)C[C@H](OC)[C@H](O)[C@@H](C)/C=C(\C)[C@@H]1OC(N)=O)C2=O,"human, plasma","intravenous, 27 mg/m², patients, infusion",0.9 h
COc1ccc([C@@H]2CN(C(=O)[C@@H](O)CO)C[C@@]2(C)[C@@H](C)O)cc1OC1CN(c2ccc(C)cn2)C1,"human, plasma","oral, 0.1 mg, single dose, healthy volunteers",1 h
CS(=O)(=O)CCC#N,"human, plasma","oral, 1000 mg, multiple doses, once daily",2 h
COC(=O)N[C@@H](C)CNc1nccc(-c2cn(C(C)C)nc2-c2cc(Cl)cc(NS(C)(=O)=O)c2F)n1,"human, plasma","oral, 50 mg, single dose",~1.5 h
O=C(Nc1c(Cl)cncc1Cl)c1ccc(OC(F)F)c(OCC2CC2)c1,"human, plasma","oral, 0.25 mg, single dose",0.75 h
FC(F)(F)c1ccc(CNc2ccc(Cc3c[nH]c4ncc(Cl)cc34)cn2)cn1,"human, plasma","oral, 600 mg, single dose, healthy volunteers",2.5 h
C#C[C@]1(COP(=O)(O)OP(=O)(O)OP(=O)(O)O)O[C@@H](n2cnc3c(N)nc(F)nc32)C[C@@H]1O,"human, plasma","oral, 400 mg, single dose",12.1 h
Oc1cc(O)c2c(c1)O[C@@H](c1ccc(O)c(O)c1)[C@@H](O)C2,"human, plasma","oral, 30 mg, single dose",1 h
CCCCOC(=O)N1CCN(C(=O)[C@H](CP(=O)(O)O)NC(=O)c2cc(N3CC[C@H](OC)C3)nc(-c3ccccc3)n2)CC1,"human, plasma","subcutaneous, 8 mg, single dose",0.667 h
CC(C)(Sc1ccncc1-c1ccc(C#N)c2ccccc12)C(=O)O,"male human, plasma","oral, 40 mg, single dose, fasted, healthy volunteers",0.75 h
Cc1nc(-c2cn3c(n2)-c2ccc(-c4cnn(C(C)(C)C(N)=O)c4)cc2OCC3)n(C(C)C)n1,"human, plasma","oral, 2 mg, patients",3.97 h
Cc1nc(NC(=O)N2CCC[C@H]2C(N)=O)sc1-c1ccnc(C(C)(C)C(F)(F)F)c1,"human, plasma","oral, 270 mg, patients",2.02 h
CC(C)[C@](O)(c1ccc2cc(OC(F)F)c(OC(F)F)cc2c1)c1c[nH]nn1,"female human, plasma","oral, 600 mg, single dose",2.5 h
CCOc1ccc(Cc2cc([C@@H]3O[C@H](CO)[C@@H](O)[C@H](O)[C@H]3O)ccc2Cl)cc1,"human, plasma","oral, 10 mg, multiple doses, steady state",0.77 h
CCc1nc2c(C)cc(N3CCN(CC(=O)N4CC(O)C4)CC3)cn2c1N(C)c1nc(-c2ccc(F)cc2)c(C#N)s1,"human, plasma","oral, 600 mg, single dose, fed, healthy volunteers",3.5 h
NS(=O)(=O)NCCNc1nonc1C(=NO)Nc1ccc(F)c(Br)c1,"human, plasma","oral, 100 mg, multiple doses, twice daily, steady state, patients",2 h
Cn1cc(-c2ccc(S(=O)(=O)[C@@H]3C[C@@H](C(=O)NC4(C#N)CC4)N(C(=O)C4(C(F)(F)F)CC4)C3)c(C(F)(F)F)c2)cn1,"human, plasma","oral, 3 mg, single dose, fasted, healthy volunteers",5 h
Nc1cc(C(F)(F)F)c(-c2cc(N3CCOCC3)nc(N3CCOCC3)n2)cn1,"human, plasma","oral, 25 mg/day, patients",1 h
C/C(=C\c1csc(C)n1)[C@@H]1C[C@@H]2O[C@]2(C)CCC[C@H](C)[C@H](O)[C@@H](C)C(=O)C(C)(C)[C@@H](O)CC(=O)N1,"human, plasma","intravenous, 20 mg/m², patients",1 h
C[C@@]1(c2cc(NC(=O)c3ccc(C#N)cn3)ccc2F)C=CSC(N)=N1,"human, plasma","oral, 150 mg, single dose",1.5 h
CCOc1cc2ncc(C#N)c(Nc3ccc(OCc4ccccn4)c(Cl)c3)c2cc1NC(=O)/C=C/[C@H]1CCCN1C,"human, plasma","oral, 80 mg, single dose",4.98 h
CC(C)(O)c1ccccc1-c1ccc2[nH]c(/C=C/c3ccc(C(F)(F)F)cc3)nc2c1,"male human, plasma","oral, 5 mg, single dose, fasted",3.95 h
CCc1nc(C(N)=O)c(Nc2ccc(N3CCC(N4CCN(C)CC4)CC3)c(OC)c2)nc1NC1CCOCC1,"human, plasma","oral, 120 mg, multiple doses, patients",3.03 h
CO[C@@H]1[C@H](OC(=O)N2CC(CCN3CCOCC3)C2)CC[C@]2(CO2)[C@H]1[C@@]1(C)O[C@@H]1CC=C(C)C,"human, plasma","subcutaneous, 0.2 mg, single dose, healthy volunteers",0.28 h
c1cnc2ccc(Nc3nc(NC4CC4)c4nc[nH]c4n3)cc2c1,"human, plasma","oral, 100 mg/m², patients",5.7 h
C=CC(=O)N(C)CCOc1c(N)ncnc1-c1cc(F)cc(NC(=O)c2ccc(C3CC3)cc2F)c1C,"human, blood","oral, 15 mg, single dose, healthy volunteers",0.5 h
CC(C)n1cc(C#N)c2cc(-n3cc(C(=O)O)cn3)ccc21,"human, plasma","oral, 50 mg, single dose, fasted, healthy volunteers",3 h
CCO[C@H]1CCN(Cc2c(OC)cc(C)c3[nH]ccc23)[C@H](c2ccc(C(=O)O)cc2)C1,"human, plasma","oral, 100 mg, multiple doses, twice daily, patients",1.53 h
